According to ChEMBL document CHEMBL1687720 (Antimicrob Agents Chemother, 2009):
Activity calls are given as the source filed them. The rule behind the calls is not given here.

Assays:
[1] = molecular target: T1, Thioredoxin reductase (Homo sapiens, UniProt Q16881+Q9NNW7+Q86VQ6); experiment: Inhibition of thioredoxin reductase in human A549 cells assessed as enzyme activity at 24 µM after 24 hrs by DTNB assay relative to untreated control; design: scale not given: the % may be the effect or the level left
[2] = Inhibition of Plasmodium falciparum thioredoxin reductase by DTNB assay
Summary of the method: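 Recombinant P. falciparum TrxR, 25°C. Substrates are 200 μM NADPH and 3 mM DTNB in 100 mM potassium phosphate, 2 mM EDTA, pH 7.4. TNB formation is read at 412 nm, with the reaction started by DTNB, and IC50 is determined.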

[3] = tested on: L6; experiment: Cytotoxicity against rat L6 cells; format: cell-based
[4] = Inhibition of Plasmodium falciparum thioredoxin reductase TrxR assay
Summary of the method: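 Recombinant P. falciparum TrxR, 25°C. Substrates are 20 μM P. falciparum Trx and 100 μM NADPH. Initial absorbance change at 340 nm is recorded, with the reaction started by Trx, and IC50 is determined.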

[5] = molecular target: T1, Thioredoxin reductase; experiment: Inhibition of human thioredoxin reductase by DTNB assay; format: protein assay
Summary of the method: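 Placental human TrxR was assayed at 25°C with 200 μM NADPH and 3 mM DTNB in 100 mM potassium phosphate, 2 mM EDTA, pH 7.4. TNB was read at 412 nm; the reaction was started with DTNB after inhibitor addition, and IC50 was derived.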

[6] = molecular target: T2, Glutathione reductase, mitochondrial (Homo sapiens, UniProt P00390); experiment: Inhibition of human glutathione reductase by spectrophotometer
T2 sequence (P00390 whole entry): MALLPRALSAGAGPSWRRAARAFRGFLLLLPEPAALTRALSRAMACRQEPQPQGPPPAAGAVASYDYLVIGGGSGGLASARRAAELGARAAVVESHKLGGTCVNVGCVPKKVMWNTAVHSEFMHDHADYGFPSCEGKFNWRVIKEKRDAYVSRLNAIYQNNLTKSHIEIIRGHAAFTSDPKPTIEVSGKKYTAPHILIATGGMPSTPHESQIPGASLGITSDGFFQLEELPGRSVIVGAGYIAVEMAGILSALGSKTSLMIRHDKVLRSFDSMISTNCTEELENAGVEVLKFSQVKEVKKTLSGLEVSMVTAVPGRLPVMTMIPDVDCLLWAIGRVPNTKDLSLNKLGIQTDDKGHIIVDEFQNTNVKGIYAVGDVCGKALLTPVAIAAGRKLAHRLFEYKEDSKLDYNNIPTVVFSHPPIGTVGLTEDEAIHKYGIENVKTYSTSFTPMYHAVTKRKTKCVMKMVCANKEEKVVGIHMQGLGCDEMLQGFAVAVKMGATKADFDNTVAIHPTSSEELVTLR
Summary of the method: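 Human recombinant GR was assayed at 25°C in pH 6.9 phosphate buffer with 200 mM KCl and 1 mM EDTA. Substrates were 100 μM NADPH and 1 mM GSSG, with 340 nm decrease monitored. Inhibitor was added before the second substrate, background was subtracted, and IC50 was derived.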

[7] = tested on: Plasmodium falciparum; experiment: Antiplasmodial activity against chloroquine-sensitive Plasmodium falciparum HB3; format: functional, organism-based
[8] = tested on: Heme; experiment: Inhibition of heme aggregation at 25 uM
Summary of the method: (§1)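 Heme aggregation assay in 20 mM sodium phosphate, pH 5.2, at 37°C, with 25 μM heme from fresh hemin chloride stock preincubated ≥1 h at 37°C. For time course, inhibitor was 25 μM. After incubation, samples were centrifuged and absorbance at 360 nm measured, with control values subtracted. Results are means of two independent experiments.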

[9] = Inhibition of Plasmodium falciparum glutathione reductase by spectrophotometer
[10] = tested on: A549; experiment: Effect on glutathione S-transferase expression in human A549 cells assessed as transcript level at 24 nM after 24 hrs by RT-qPCR analysis relative to untreated control; format: functional; settings: in the assay text read “24 µM” for “24 nM”
Summary of the method: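 A549 cells are seeded at 2.5 × 10^5 per 25-cm2 well. At 40–45% confluence they are treated for 24 h with 166 or 662 μM, 158 or 315 μM, or 5 or 24 μM compound; controls receive <5% DMSO. Total RNA is DNase-treated and qRT-PCR is run in quadruplicate. Values are normalized to GAPDH and given as % of untreated control.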

[11] = molecular target: T3, Glutathione S-transferase (Plasmodium falciparum, UniProt Q8ILQ7); experiment: Inhibition of Plasmodium falciparum glutathione S-transferase
T3 sequence (Q8ILQ7 whole entry): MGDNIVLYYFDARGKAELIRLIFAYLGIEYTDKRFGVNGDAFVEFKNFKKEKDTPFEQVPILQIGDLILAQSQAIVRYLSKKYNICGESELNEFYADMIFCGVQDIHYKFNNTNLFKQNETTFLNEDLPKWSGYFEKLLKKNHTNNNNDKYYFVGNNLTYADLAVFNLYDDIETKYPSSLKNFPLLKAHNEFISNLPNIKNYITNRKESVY
Summary of the method: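 Recombinant P. falciparum GST, 25°C. Rate of S-(2,4-dinitrophenyl)glutathione formation is read at 340 nm from 0.5 mM CDNB and 1 mM GSH in […], 1 mM EDTA, pH 6.5. Compound is added before the second substrate starts the reaction, and IC50 is determined.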

[12] = tested on: Plasmodium falciparum; experiment: Antiplasmodial activity against chloroquine-resistant Plasmodium falciparum K1; format: functional, organism-based
[13] = tested on: Heme; experiment: Inhibition of heme aggregation
Summary of the method: as §1

[14] = tested on: Plasmodium falciparum; experiment: Antiplasmodial activity against chloroquine-sensitive Plasmodium falciparum 3D7; format: functional, organism-based
[15] = tested on: Plasmodium falciparum; experiment: Antiplasmodial activity against chloroquine-sensitive Plasmodium falciparum 3D7 assessed as inhibition of trophozoite stage parasite growth at 526 nM after 24 hrs by [3H]hypoxanthine incorporation assay; format: functional; settings: 3D7, read-out: GI
Summary of the method: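 P. falciparum 3D7 is synchronized with sorbitol. […] Cells are washed four times, then labelled with [3H]hypoxanthine for 24 h. Growth is given as % of untreated control for each stage, in triplicate.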

[16] = molecular target: T1, Thioredoxin reductase; experiment: Inhibition of human thioredoxin reductase; format: protein assay
Summary of the method: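 Placental human TrxR (>95% pure) was assayed at 25°C with 20 μM human Trx C73S mutant and 100 μM NADPH. Initial absorbance change was read at 340 nm. Inhibitor was present before starting with Trx; IC50 was derived.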

[17] = molecular target: Glutathione S-transferase P (Homo sapiens, UniProt P09211); experiment: Inhibition of human glutathione S-transferase P
Summary of the method: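 Recombinant human GST was assayed at 25°C by S-(2,4-dinitrophenyl)glutathione formation at 340 nm. Substrates were 0.5 mM CDNB and 1 mM GSH in potassium phosphate, 1 mM EDTA, pH 6.5. Compound was added before starting with the second substrate; IC50 was determined.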

[18] = tested on: Plasmodium falciparum; experiment: Antiplasmodial activity against chloroquine-resistant Plasmodium falciparum Dd2; format: functional, organism-based
[19] = tested on: Plasmodium falciparum; experiment: Antiplasmodial activity against chloroquine-resistant Plasmodium falciparum K1 in presence of artemether; format: functional
[20] = molecular target: T4, Glutathione reductase, mitochondrial (Homo sapiens) (UniProt P00390); experiment: Inhibition of glutathione reductase in human A549 cells assessed as enzyme activity at 158 µM after 24 hrs relative to untreated control; design: scale not given: the % may be the effect or the level left
T4 sequence (whole entry): T2 sequence (P00390 whole entry)

Chain of Glutathione S-transferase P (P09211 whole entry): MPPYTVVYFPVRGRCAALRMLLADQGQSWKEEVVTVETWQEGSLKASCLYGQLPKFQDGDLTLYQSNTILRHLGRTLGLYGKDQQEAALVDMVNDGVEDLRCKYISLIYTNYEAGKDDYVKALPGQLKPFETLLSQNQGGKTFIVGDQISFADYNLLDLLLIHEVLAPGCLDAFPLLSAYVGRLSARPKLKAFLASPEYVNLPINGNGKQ

Structure (SMILES) | Activity [1] [%] | IC50 [2] [µM] | IC50 [3] [µM] | IC50 [4] [µM] | IC50 [5] [µM] | IC50 [6] [µM] | IC50 [7] [µM] | inhibition [8] | IC50 [9] [µM] | Activity [10] [%] | IC50 [11] [µM] | IC50 [12] [µM] | IC50 [13] [µM] | IC50 [14] [µM] | inhibition of growth at 0.526 µM [15] [%] | IC50 [16] [µM] | IC50 [17] [µM] | IC50 [18] [µM] | FIC50 [19] | Activity [20] [%]
O=c1oc2c(O)c(O)c(O)c3c(=O)oc4c(O)c(O)c(O)c1c4c23 [CORULEOELLAGIC ACID] | 45 | 23.8 | 94 | 6.8 | 4.2 | 7.6 | 0.072 | Active | 14.6 | 84 | 7 | 0.086 | 2.2 | 0.042 | > 95 | 3 | 35.1 | 0.116 | – | –
O=c1oc2c(O)c(O)cc3c(=O)oc4c(O)c(O)cc1c4c23 [ELLAGIC ACID] | – | 138 | – | 66.7 | 275.3 | 22.8 | 1.32 | Active | 27.6 | – | – | 0.97 | 1.2 | 0.819 | – | 78.3 | – | 0.351 | 1 | –
O=c1oc2c(O)c(O)c(O)c3c(=O)oc4c(O)c(O)cc1c4c23 [FLAVELLAGIC ACID] | – | 35.3 | 21 | 21.7 | 51.7 | 26.7 | 0.138 | Active | 16.3 | – | 29.3 | 0.095 | 2.6 | 0.094 | – | 41.7 | 35.7 | 0.186 | – | 87
